From ChEMBL document CHEMBL1143326, “Single-step high-yield radiosynthesis and evaluation of a sensitive 18F-labeled ligand for imaging brain peripheral benzodiazepine receptors with PET” (J Med Chem, 2009)

Columns and labels:
[1] = Distribution coefficient, log D at pH 7.4; assay type: physicochemical; conditions: octanol/water
Method in brief: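 Radioligand partitioned between n-octanol and sodium phosphate buffer (0.15 M, pH 7.4); LogD taken as log of the distribution coefficient; n = 6.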

Translocator protein [2] = target: Translocator protein (Rattus norvegicus, UniProt P16257); test: Displacement of [3H]PK11195 from rat PBR receptor
Chain of Translocator protein (Rattus norvegicus, UniProt P16257) (P16257 whole entry, looked up): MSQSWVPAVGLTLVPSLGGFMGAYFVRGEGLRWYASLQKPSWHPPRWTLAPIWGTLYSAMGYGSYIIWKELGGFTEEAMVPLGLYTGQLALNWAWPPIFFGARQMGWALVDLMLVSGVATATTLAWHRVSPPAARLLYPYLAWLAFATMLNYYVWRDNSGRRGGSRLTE

[3] = Displacement of [3H]PK11195 from monkey PBR receptor; set-up: species or system Macaca mulatta
Translocator protein [4] = target: Translocator protein (Homo sapiens, UniProt P30536); test: Displacement of [3H]PK11195 from human PBR receptor
Chain of Translocator protein (Homo sapiens, UniProt P30536) (P30536 whole entry): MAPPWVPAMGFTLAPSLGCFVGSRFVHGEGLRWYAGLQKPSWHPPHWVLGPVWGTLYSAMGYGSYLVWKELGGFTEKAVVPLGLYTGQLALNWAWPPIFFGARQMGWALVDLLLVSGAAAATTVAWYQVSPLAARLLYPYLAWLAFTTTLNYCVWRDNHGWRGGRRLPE
Method in brief: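 Competition binding against [3H]PK 11195 in human brain tissue (mitochondrial fraction of brain homogenate). The tissue came from the NIMH Clinical Brain Disorders Branch. Affinity is expressed as Ki.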

Plasma [5] = test: Stability in rat plasma assessed as drug recovery into acetonitrile analytes at 3.78 ug/kg, iv; conditions: 0.00378 mg/kg
Brain [6] = test: Stability in rat brain assessed as drug recovery into acetonitrile analytes at 3.78 ug/kg, iv; assay type: ADME, organism-based; conditions: in vivo, 0.00378 mg/kg
[7] = Drug level in rat brain assessed as unchanged drug level at >1.39 Ci/umol, iv after 60 mins; assay type: ADME, organism-based; conditions: read-out: Drug uptake
Plasma [8] = test: Drug level in rat plasma assessed as unchanged drug level at >1.39 Ci/umol, iv after 60 mins; assay type: ADME, organism-based; conditions: in vivo, 1 h
[9] = Drug level in rat urine assessed as unchanged drug level at >1.39 Ci/umol, iv after 60 mins; assay type: ADME, organism-based; conditions: in vivo, 1 h
[10] = Drug level in rat plasma assessed as drug recovery into acetonitrile analytes at >1.39 Ci/umol, iv after 60 mins; assay type: ADME, organism-based; conditions: read-out: Drug uptake
[11] = Drug level in rat brain assessed as drug recovery into acetonitrile analytes at >1.39 Ci/umol, iv after 60 mins; assay type: ADME, organism-based; conditions: read-out: Drug uptake
[12] = Drug level in rat urine assessed as drug recovery into acetonitrile analytes at >1.39 Ci/umol, iv after 60 mins; assay type: ADME, organism-based; conditions: read-out: Drug uptake
[13] = Stability in sodium phosphate buffer at pH 7.4 after 2 hrs by HPLC; assay type: physicochemical; conditions: pH 7.4, 2 h
Method in brief: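 Radioligand held in sodium phosphate buffer (0.15 M, pH 7.4) for 2 h at room temperature; analysed by HPLC.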

Plasma [14] = test: Fraction unbound in human plasma; assay type: ADME, cell-free
Method in brief: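 Radioligand added to pooled human plasma and ultrafiltered at 5000g through Centrifree units; all filter-unit components counted for radioactivity to give the free fraction; n = 3.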

Blood [15] = test: Drug level in monkey blood assessed as drug distribution in cellular compartment; assay type: ADME, tissue-based, Macaca mulatta; conditions: rhesus monkey
Method in brief: (§1)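 Radioligand incubated in vitro with monkey whole blood, then centrifuged; radioactivity counted in the plasma and cell fractions; n = 4.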

Plasma [16] = test: Drug distribution in monkey plasma; assay type: ADME, cell-free, Macaca mulatta; conditions: rhesus monkey; method in brief: as §1
Brain [17] = test: Drug level in rhesus monkey brain assessed as standard uptake value in choroid plexus of fourth ventricle at 2.76 to 5.8 mCi, iv; assay type: ADME, organism-based, Macaca mulatta; conditions: in vivo
Method in brief: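 Male rhesus monkeys (11–15 kg) anaesthetised with ketamine, then 1.6% isoflurane. Bolus i.v. radioligand (2.76–5.80 mCi; 0.068–0.276 μg/kg) given; PET for up to 300 min, co-registered with T1 MRI. Regional radioactivity expressed as %SUV; n = 4.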

[18] = Stability in rhesus monkey whole blood assessed as unchanged drug level after 45 mins by HPLC; assay type: ADME, tissue-based, Macaca mulatta; conditions: read-out: Stability
Method in brief: (§2)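 Radioligand incubated for at least 45 min at room temperature in monkey whole blood or plasma. Sample mixed with acetonitrile and centrifuged; supernatant analysed by reverse-phase radio-HPLC.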

[19] = Stability in rhesus monkey plasma assessed as unchanged drug level after 45 mins by HPLC; assay type: ADME, cell-free, Macaca mulatta; conditions: read-out: Stability; method in brief: as §2
[20] = Stability in rat brain assessed as unchanged drug level at 2 uCi upto 60 mins; assay type: ADME, tissue-based; conditions: read-out: Stability
[21] = Stability in rat plasma assessed as drug recovery at 1.36 Ci/umol, iv after 30 mins; assay type: ADME, organism-based; conditions: read-out: Stability
Method in brief: (§3)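 Isoflurane-anaesthetised rat at 37 °C given no-carrier-added radioligand i.v. (mass dose 0.85 μg/kg); sacrifice at 30 min. Plasma and brain homogenate (saline plus acetonitrile) extracted into acetonitrile; supernatants analysed by reverse-phase radio-HPLC (C18, MeOH/H2O/Et3N 75:25:0.1); recovery of radioactivity and parent fraction measured.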

[22] = Stability in rat brain assessed as drug recovery at 1.36 Ci/umol, iv after 30 mins; assay type: ADME, organism-based; conditions: read-out: Stability; method in brief: as §3
[23] = Stability in rat plasma at 3.78 ug/kg, iv after 7.3 mins; assay type: ADME, organism-based; conditions: 0.00378 mg/kg, read-out: Stability
[24] = Stability in rat plasma at 3.78 ug/kg, iv after 10.9 mins; assay type: ADME, organism-based; conditions: 0.00378 mg/kg, read-out: Stability
[25] = Stability in rat plasma at 3.78 ug/kg, iv after 94.3 mins; assay type: ADME, organism-based; conditions: 0.00378 mg/kg, read-out: Stability
[26] = Stability in rat brain at 3.78 ug/kg, iv after 95 mins; assay type: ADME, organism-based; conditions: 0.00378 mg/kg, read-out: Stability
Brain [27] = test: Drug level in rat brain assessed generation of polar radiometabolites as at 74.6 uCi, iv after 30 mins; assay type: ADME, organism-based; conditions: in vivo, 0.5 h
Plasma [28] = test: Drug level in rat plasma assessed generation of polar radiometabolites as at 74.6 uCi, iv after 30 mins; assay type: ADME, organism-based; conditions: in vivo, 0.5 h
Brain [29] = test: Drug level in rat brain assessed as standard uptake value at 74.6 uCi, iv after 30 mins; assay type: ADME, organism-based; conditions: in vivo, 0.5 h
Blood [30] = test: Drug level in rat blood assessed as standard uptake value at 74.6 uCi, iv after 30 mins; assay type: ADME, organism-based; conditions: in vivo, 0.5 h
Plasma [31] = test: Drug level in rat plasma assessed as standard uptake value at 74.6 uCi, iv after 30 mins; assay type: ADME, organism-based; conditions: in vivo, 0.5 h
Brain [32] = test: Stability in rat brain assessed as conversion into polar radiometabolites at 10 uCi after 30 mins; assay type: ADME, tissue-based; conditions: 0.5 h
Method in brief: (§4)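 Radioligand incubated for 30 min with rat brain homogenate or rat whole blood; conversion to polar species eluting at the solvent front measured by reverse-phase radio-HPLC.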

[33] = Stability in rat whole blood assessed as conversion into polar radiometabolites at 10 uCi after 30 mins; assay type: ADME, tissue-based; conditions: 0.5 h; method in brief: as §4

Compound: COc1ccc(OC)c(CN(C(=O)CF)c2ccccc2Oc2ccccc2)c1
- logD [1]: 4.05
- Ki (Translocator protein [2]): 0.18 nM
- Ki [3]: 0.318 nM
- Ki (Translocator protein [4]): 0.997 nM

Compound: COc1ccc(OC)c(CN(C(=O)C[18F])c2ccccc2Oc2ccccc2)c1
- Stability (Plasma [5]): 93%
- Stability (Brain [6]): 81.8%
- remaining at 1 h [7]: 32.6%
- Drug uptake (Plasma [8]): 14.2%
- Drug uptake [9]: 0.2%
- recovery at 1 h [10]: 93.2%
- recovery at 1 h [11]: 91%
- recovery at 1 h [12]: 80.3%
- Stability [13]: Stable
- Fu (Plasma [14]): 0.7%
- Drug uptake (Blood [15]): 93.4%
- Drug uptake (Plasma [16]): 6.6%
- Activity (Brain [17]): 350%
- remaining at 0.75 h [18]: 95.5%
- remaining at 0.75 h [19]: 97.2%
- remaining at 1 h [20]: > 99.2%
- remaining at 0.5 h [21]: 92.7%
- remaining at 0.5 h [22]: 85.1%
- remaining at 0.121667 h [23]: 44.6%
- remaining at 0.181667 h [24]: 37.6%
- remaining at 1.57167 h [25]: 5.7%
- remaining at 95 min [26]: 39.2%

Compound: O=C(C[18F])Nc1ccccc1Oc1ccccc1
- Activity (Brain [27]): > 99%
- Activity (Plasma [28]): > 99%
- Drug uptake (Brain [29]): 120%
- Drug uptake (Blood [30]): 196%
- Drug uptake (Plasma [31]): 226%
- Stability (Brain [32]): > 99.9%
- Stability [33]: > 99.9%

Compound: COc1ccc(OC)c(CN(C(C)=O)c2cc(F)ccc2Oc2ccccc2)c1
- Ki (Translocator protein [2]): 0.0726 nM
- Ki (Translocator protein [4]): 0.242 nM
